Among the data in ChEMBL document CHEMBL1157719, “1-Indol-1-yl-propan-2-ones and related heterocyclic compounds as dual inhibitors of cytosolic phospholipase A(2)alpha and fatty acid amide hydrolase” (Bioorg Med Chem, 2010) are inhibition and IC50 values, retold here.

Assay [1] concerns the target T1, Fatty-acid amide hydrolase 1 (Rattus norvegicus) (UniProt P97612).
T1 sequence (whole entry): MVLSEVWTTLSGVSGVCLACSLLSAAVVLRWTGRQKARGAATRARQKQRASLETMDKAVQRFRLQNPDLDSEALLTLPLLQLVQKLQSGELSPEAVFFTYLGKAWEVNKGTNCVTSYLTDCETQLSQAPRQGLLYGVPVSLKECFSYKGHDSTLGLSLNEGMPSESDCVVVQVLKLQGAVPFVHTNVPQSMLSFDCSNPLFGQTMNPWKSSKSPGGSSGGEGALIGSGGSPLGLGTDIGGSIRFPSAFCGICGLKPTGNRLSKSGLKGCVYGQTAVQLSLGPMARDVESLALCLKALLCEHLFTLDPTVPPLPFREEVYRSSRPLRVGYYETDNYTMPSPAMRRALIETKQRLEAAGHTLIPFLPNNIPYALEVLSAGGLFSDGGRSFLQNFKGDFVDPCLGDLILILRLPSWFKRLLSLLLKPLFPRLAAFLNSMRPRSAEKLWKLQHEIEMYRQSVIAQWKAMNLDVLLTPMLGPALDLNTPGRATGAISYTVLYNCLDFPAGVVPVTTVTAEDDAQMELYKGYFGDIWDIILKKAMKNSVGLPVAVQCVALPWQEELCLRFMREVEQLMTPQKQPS
Nature of the assay: Inhibition of FAAH from rat brain microsomes at 10 uM by RP-HPLC. The gist of the method: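 Rat brain microsomes as FAAH source; substrate N-(2-hydroxyethyl)-4-pyren-1-ylbutanamide 100 μM solubilized with Triton X-100 0.2%. Incubated 45 min, then stopped with acetonitrile/methanol plus internal standard 6-pyren-1-ylhexanoic acid. Released 4-pyren-1-ylbutanoic acid quantified directly by RP-HPLC with fluorescence (ex 340, em 380 nm), with vs without inhibitor. Inhibitor max 10 μM; IC50 means of at least two independent determinations.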

Assay [2] concerns the target T2, Cytosolic phospholipase A2 (Homo sapiens) (UniProt P47712).
T2 sequence (whole entry): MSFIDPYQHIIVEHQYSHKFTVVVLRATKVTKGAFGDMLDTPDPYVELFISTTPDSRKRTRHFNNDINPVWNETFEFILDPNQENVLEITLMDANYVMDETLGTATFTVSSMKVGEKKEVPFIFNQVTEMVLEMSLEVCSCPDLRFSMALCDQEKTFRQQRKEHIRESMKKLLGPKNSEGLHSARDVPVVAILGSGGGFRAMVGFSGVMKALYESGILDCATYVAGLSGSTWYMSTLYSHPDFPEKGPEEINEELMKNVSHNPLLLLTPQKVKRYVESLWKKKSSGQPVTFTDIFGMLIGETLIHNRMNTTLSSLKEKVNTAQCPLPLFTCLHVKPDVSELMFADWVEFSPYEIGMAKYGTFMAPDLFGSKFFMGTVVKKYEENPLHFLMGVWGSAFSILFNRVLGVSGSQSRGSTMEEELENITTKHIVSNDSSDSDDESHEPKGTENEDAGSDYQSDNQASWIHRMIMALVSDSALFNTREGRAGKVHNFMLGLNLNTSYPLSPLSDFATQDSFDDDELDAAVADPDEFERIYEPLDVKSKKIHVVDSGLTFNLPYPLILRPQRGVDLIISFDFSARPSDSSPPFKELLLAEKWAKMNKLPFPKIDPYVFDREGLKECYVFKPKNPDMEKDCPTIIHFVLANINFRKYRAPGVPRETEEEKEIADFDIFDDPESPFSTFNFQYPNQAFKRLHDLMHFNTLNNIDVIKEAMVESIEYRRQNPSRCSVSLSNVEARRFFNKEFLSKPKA
The assay is described as follows: Inhibition of cPLA2 from human platelets at 10 uM by RP-HPLC. The gist of the method: (§1)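 cPLA2α purified from human platelets; substrate sonicated covesicles of SAPC 200 μM and 1,2-dioleoyl-sn-glycerol 100 μM. Reaction 60 min, stopped with acetonitrile/methanol/0.1 M EDTA-Na2 containing 4-undecyloxybenzoic acid internal standard and NDGA. Arachidonic acid released measured by RP-HPLC, UV 200 nm, after solid-phase extraction, with vs without inhibitor; max 10 μM. IC50 means of at least two independent determinations.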

The nature of assay [3]: inhibition of MAGL up to 10 uM. In short, it runs like this: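 MAGL set up like the FAAH assay, using pyrene-labelled substrate 1,3-dihydroxypropan-2-yl 4-pyren-1-ylbutanoate; product measured by RP-HPLC with fluorescence detection; highest test concentration 10 μM.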
The target in assay [4] is T3, Fatty-acid amide hydrolase 1 (Rattus norvegicus, UniProt P97612).
T3 sequence (P97612 whole entry): T1 sequence (whole entry)
Nature of the assay: Inhibition of FAAH from rat brain microsomes by RP-HPLC.

For assay [5], the target named is T4, Cytosolic phospholipase A2 (Homo sapiens, UniProt P47712).
T4 sequence (P47712 whole entry): T2 sequence (whole entry)
The assay is described as follows: Inhibition of cPLA2 from human platelets by RP-HPLC. The gist of the method: as §1

SMILES strings stand for the structures. pIC50: −log10 of the molar value. Activity calls are given as the source filed them. No cut-off for these calls is given here.

As a reminder, the inhibition is the relative decrease from the control value, in per cent. On to `CCCCCCCCc1ccc(OCC(=O)Cn2c(C(=O)O)cc3ccccc32)cc1`, for which the inhibition entry in assay [1], in assay [2] and in assay [3] was “inactive” each time.

The term pIC50 denotes the negative decadic logarithm of the IC50, by convention in mol/L. High values mean a low IC50, low ones a high IC50. Regarding `CCCCCCCCCCOc1ccc(OCC(=O)COc2ccc(C(=O)O)cc2)cc1`, in assay [4], the pIC50 was 7.23. Besides, the inhibition entry in assay [3] was “inactive”.

`CCCCCCCCc1ccc(OCC(=O)Cn2ccc3cc(C(N)=O)ccc32)cc1` showed a pIC50 in assay [4] of 5.19. Further, the inhibition result in assay [3] is “inactive”.

In the case of `CCCCCCCCc1ccc(OCC(=O)Cn2ccc3cc(C(=O)OC)ccc32)cc1`, the inhibition result in assay [1] and in assay [3] was “inactive” each time. The pIC50 in assay [5] is below 5.00.

Take `CCCCCCCCc1ccc(OCC(=O)Cn2ccc3c(C(=O)O)cccc32)cc1`: the pIC50 in assay [4] and in assay [5] was below 5.00 each time. Also, in assay [1], the inhibition was 40%. Besides, in assay [3], the inhibition result was “inactive”.

As to `CCCCCCCCc1ccc(OCC(=O)Cn2ccc3cc(C)ccc32)cc1`, the inhibition result in assay [1], in assay [2] and in assay [3] was “inactive” in each case.

In assay [4], `CCCCCCCCc1ccc(OCC(=O)Cn2ccc3cc(C(=O)O)ccc32)cc1` gave a pIC50 of 5.55. Also, the inhibition entry in assay [3] is “inactive”.

With `CCCCCCCCc1ccc(OCC(=O)Cn2cc(C(=O)O)c3cc(C(=O)O)ccc32)cc1`, the inhibition entry in assay [1] and in assay [3] was “inactive” in each case.

Consider `CCCCCCCCc1ccc(OCC(=O)Cn2cc(C=O)c3cc(C(=O)O)ccc32)cc1`, for which the inhibition result in assay [1] and in assay [3] was “inactive” each time.

Regarding `CCCCCCCCc1ccc(OCC(=O)Cn2ncc3ccccc32)cc1`, in assay [4], the pIC50 is 5.30. For the same compound, the inhibition result in assay [2] and in assay [3] was “inactive” each time.

On to `CCCCCCCCc1ccc(OCC(=O)Cn2ccc3cc(Cl)ccc32)cc1`, for which the inhibition entry in assay [1], in assay [2] and in assay [3] was “inactive” each time.

On to `CCCCCCCCc1ccc(OCC(=O)Cn2cccc2C(=O)O)cc1`, for which the inhibition result in assay [1], in assay [2] and in assay [3] was “inactive” in each case.

Regarding `CCCCCCCCc1ccc(OCC(=O)Cn2nnc3ccccc32)cc1`, the pIC50 in assay [4] is 7.33; in assay [5], 5.66. In addition, in assay [3], the inhibition result was “inactive”.

`CCCCCCCCc1ccc(OCC(=O)Cn2ccc3ccccc32)cc1`: the inhibition result in assay [1], in assay [2] and in assay [3] was “inactive” throughout.

On to `O=C(CCCCCc1ccccc1)c1nc2ncccc2o1`, for which the pIC50 in assay [4] was 8.05. In addition, in assay [2], the inhibition result was “inactive”.

`CCCCCCCCc1ccc(OCC(=O)Cn2cc(C#N)c3cc(C(=O)O)ccc32)cc1`: the inhibition entry in assay [1] and in assay [3] was “inactive” throughout.

For the compound `CCCCCCCCc1ccc(OCC(=O)Cn2cc(C(=O)OC)c3cc(C(=O)O)ccc32)cc1`, the inhibition result in assay [1] and in assay [3] was “inactive” throughout.

In turn, `CCCCCCCCc1ccc(OCC(=O)Cn2ncc3ccc(C(=O)O)cc32)cc1` had a pIC50 in assay [4] below 5.00. In addition, the inhibition in assay [1] is 23%. Besides, in assay [3], the inhibition entry was “inactive”.

For the compound `CCCCCCCCc1ccc(OCC(=O)Cn2cc(C(C)(C)C)c3cc(C(=O)O)ccc32)cc1`, the inhibition entry in assay [1] and in assay [3] was “inactive” each time.

Take `CCCCCCCCc1ccc(OCC(=O)Cn2cc(C(=O)O)cn2)cc1`: the pIC50 in assay [4] was 6.96; in assay [5] it was 5.74. The inhibition entry in assay [3] is “inactive”.

In the case of `NC(=O)c1cccc(-c2cccc(OC(=O)NC3CCCCC3)c2)c1`, in assay [2], the inhibition entry was “inactive”.

In assay [4], `CCCCC/C=C\C/C=C\C/C=C\C/C=C\CCCC(=O)C(F)(F)F` [ARACHIDONYL TRIFLUOROMETHYLKETONE] gave a pIC50 of 5.43. In addition, in assay [3], the inhibition entry is “inactive”.

`CCCCCCCCc1ccc(OCC(=O)Cn2cnc(C(=O)O)c2)cc1`: the pIC50 in assay [4] is 5.72; in assay [5], 5.28. In assay [3], the inhibition result was “inactive”.

Take `CCCCCCCCc1ccc(OCC(=O)Cn2ccc3cc(C#N)ccc32)cc1`: the pIC50 in assay [4] and in assay [5] was below 5.00 each time. The compound also had an inhibition in assay [1] of 42%. In addition, in assay [3], the inhibition result was “inactive”.

Consider `CCCCCCCCc1ccc(OCC(=O)Cn2cnc3ccc(C(=O)O)cc32)cc1`, for which the pIC50 in assay [4] was 5.51. In addition, the inhibition result in assay [3] is “inactive”.

On to `CC(C)CN(Cc1ccccc1-c1ccccc1)[C@@H]1C[C@@H](CNC(=O)/C=C/c2ccc(/C=C3\SC(=O)NC3=O)cc2)N(C(=O)c2ccccc2C(=O)c2ccc(F)cc2F)C1`, for which, in assay [1], the inhibition result was “inactive”. The compound also gave a negative logarithm of the IC50 (pIC50) in assay [5] of 7.51.

For `CCCCCCCCc1ccc(OCC(=O)Cn2cc(Cl)c3cc(C(=O)O)ccc32)cc1`, the inhibition result in assay [1] and in assay [3] was “inactive” in each case.

Regarding `CCCCCCCCc1ccc(OCC(=O)Cn2cc(C(=O)O)c3ccccc32)cc1`, the inhibition result in assay [1] and in assay [3] was “inactive” throughout. The compound further had a pIC50 in assay [5] below 5.00.

As to `CCCCCCCCc1ccc(OCC(=O)Cn2ccc(C(=O)O)n2)cc1`, the negative logarithm of the IC50 (pIC50) in assay [4] is below 5.00; in assay [5], 5.09. Besides, the inhibition in assay [1] was 39%. Besides, in assay [3], the inhibition result is “inactive”.

The compound `CCCCCCCCc1ccc(OCC(=O)Cn2nnc3cc(C(=O)O)ccc32)cc1` showed a pIC50 in assay [4] of 6.85. The inhibition result in assay [3] was “inactive”.

As for `CCCCCCCCc1ccc(OCC(=O)Cn2ccc3cc(C=O)ccc32)cc1`, the pIC50 in assay [4] was below 5.00. Moreover, in assay [1], the inhibition stood at 45%. Besides, in assay [3], the inhibition result was “inactive”.

In the case of `CCCCCCCCc1ccc(OCC(=O)Cn2cccc2)cc1`, the inhibition entry in assay [1], in assay [2] and in assay [3] was “inactive” throughout.

Consider `CCCCCCCCc1ccc(OCC(=O)Cn2cnc3cc(C(=O)O)ccc32)cc1`, for which the pIC50 in assay [4] was 6.21. For the same compound, the inhibition entry in assay [3] is “inactive”.

Consider `CCCCCCCCc1ccc(OCC(=O)Cn2ccc(C(=O)O)c2)cc1`, for which the pIC50 in assay [4] was 5.44; in assay [5] it was 5.30. In assay [3], the inhibition entry was “inactive”.

For `CCCCCCCCc1ccc(OCC(=O)Cn2ncc3cc(C(=O)O)ccc32)cc1`, in assay [4], the pIC50 was 6.80. In addition, the inhibition entry in assay [3] was “inactive”.

Consider `CCCCCCCCc1ccc(OCC(=O)Cn2cc(C(C)=O)c3cc(C(=O)O)ccc32)cc1`, for which the inhibition entry in assay [1] and in assay [3] was “inactive” in each case. In assay [5], this compound had a pIC50 of 7.92.

For the compound `CCCCCCCCc1ccc(OCC(=O)Cn2ccnc2)cc1`, the pIC50 is 6.12 in assay [4] and 6.30 in assay [5]. In addition, in assay [3], the inhibition result is “inactive”.

`CCCCCCCCc1ccc(OCC(=O)Cn2ccc3ccc(C(=O)O)cc32)cc1`: the inhibition result in assay [1] and in assay [3] was “inactive” each time.

In assay [4], `CCCCCCCCc1ccc(OCC(=O)Cn2nnc3ccc(C(=O)O)cc32)cc1` had a pIC50 of 6.70. Moreover, the inhibition entry in assay [3] was “inactive”.
